# Experimental data collected from several papers.
# Each line is one published result; the experiments were not run side by side.
SMILES,target or system,test,system,conditions,measurement,result
COc1ccc(N2CCN(CC(=O)Nc3ccc(C(=O)C=Cc4ccc(C)cc4)cc3)CC2)cc1,MCF-10A,"cell growth or viability, MTT",,"50 µM, 96 h",viability,90%
Cc1cc(S(=O)(=O)NC2CC(N3CCN(CC4CCN(c5cccc6c5n(C)c(=O)n6C5CCC(=O)NC5=O)CC4)C4(CC4)C3)C2)ccc1Nc1ncc(C(F)(F)F)c(N2CCC[C@](C)(O)C2)n1 (stereo partly drawn),MDCK,,Caco-2,"1 µM, 2 h, pH 7.4",Papp A→B,0.7 ×10⁻⁶ cm/s
COc1ccc(N2CCN(CC(=O)Nc3ccc(C4=NN(C(C)=O)C(c5ccccc5)C4)cc3)CC2)cc1 (stereo not drawn),MCF-10A,"cell growth or viability, MTT",,"50 µM, 96 h",viability,87%
Cc1cc(S(=O)(=O)N[C@]2(C)C[C@@H](N3CCN(CC4CCN(c5ccc6c(c5F)n(C)c(=O)n6C5CCC(=O)NC5=O)CC4)CC3)C2)ccc1Nc1ncc(C(F)(F)F)c(N2CCC[C@](C)(O)C2)n1 (stereo partly drawn),MDCK,,Caco-2,"1 µM, 2 h, pH 7.4",Papp A→B,1.5 ×10⁻⁶ cm/s
O=c1c2cc(F)c(Oc3ccc(OC(F)(F)F)cc3)cc2[nH]c2cc(Cl)cc(F)c12,,metabolic stability,"mouse, liver microsomes","1 µM, pH 7.4",half-life,> 60 min
COc1ccc(-c2nn(-c3ccccc3)cc2C=Nc2c(N)nc(S)nc2O)cc1,MCF-10A,cell growth or viability,,48 h,CC50,> 40 µM
CCCCN(CCCC)CCCOc1ccc2c(=O)c3c([nH]c2c1)CCCC3,,metabolic stability,"mouse, liver microsomes","1 µM, pH 7.4",half-life,38.3 min
O=C(CN1CCN(c2ccc(Cl)cc2)CC1)Nc1ccc(C(=O)C=Cc2ccccc2)cc1,MCF-10A,"cell growth or viability, MTT",,"50 µM, 96 h",viability,85%
Cc1cc(S(=O)(=O)N[C@H]2CC[C@H](CN3CCN(c4cccc(NC5CCC(=O)NC5=O)c4)CC3)CC2)ccc1Nc1ncc(C(F)(F)F)c(N2CCC[C@](C)(O)C2)n1 (stereo partly drawn),MDCK,,Caco-2,"1 µM, 2 h, pH 7.4",Papp A→B,2.9 ×10⁻⁶ cm/s
COc1ccc(N2CCN(CC(=O)Nc3ccc(C4=NN(C(C)=O)C(c5cc(OC)c(OC)c(OC)c5)C4)cc3)CC2)cc1 (stereo not drawn),MCF-10A,"cell growth or viability, MTT",,"50 µM, 96 h",viability,91%
O=c1c2ccc(Oc3ccccc3OC(F)(F)F)cc2[nH]c2cc(Cl)cc(F)c12,,metabolic stability,"mouse, liver microsomes","1 µM, pH 7.4",half-life,43.4 min
Cc1cc(S(=O)(=O)NC2CC(N3CCN(CC4CCN(c5ccc6c(c5F)n(C)c(=O)n6C5CCC(=O)NC5=O)CC4)CC3)C2)ccc1Nc1ncc(C(F)(F)F)c(N2CCCC(C)(O)C2)n1 (stereo not drawn),MDCK,,Caco-2,"1 µM, 2 h, pH 7.4",Papp A→B,1.9 ×10⁻⁶ cm/s
Cc1ccc(-c2nn(-c3ccccc3)cc2C=Nc2c(N)nc(S)nc2O)cc1,MCF-10A,cell growth or viability,,48 h,CC50,> 20 µM
Cc1cc(S(=O)(=O)NC2CC(N3CC[C@@H](OC4CN(c5cccc6c5n(C)c(=O)n6C5CCC(=O)NC5=O)C4)[C@H](F)C3)C2)ccc1Nc1ncc(C(F)(F)F)c(N2CCC[C@](C)(O)C2)n1 (stereo partly drawn),MDCK,,Caco-2,"1 µM, 2 h, pH 7.4",Papp A→B,0.9 ×10⁻⁶ cm/s
COc1ccc(N2CCN(CC(=O)Nc3ccc(C4=NN(C(C)=O)C(c5ccc(Cl)cc5Cl)C4)cc3)CC2)cc1 (stereo not drawn),MCF-10A,"cell growth or viability, MTT",,"50 µM, 96 h",viability,89%
Cc1cc(S(=O)(=O)N[C@H]2CC[C@H](N3CCN(CC4CCN(c5cccc6c5n(C)c(=O)n6C5CCC(=O)NC5=O)CC4)CC3)CC2)ccc1Nc1ncc(C(F)(F)F)c(N2CCC[C@](C)(O)C2)n1 (stereo partly drawn),MDCK,,Caco-2,"1 µM, 2 h, pH 7.4",Papp A→B,0.7 ×10⁻⁶ cm/s
O=c1c2c([nH]c3ccc(Oc4ccc(OC(F)(F)F)cc4)cc13)CCCC2,,metabolic stability,"mouse, liver microsomes","1 µM, pH 7.4",half-life,35.5 min
O=C(O)COc1cccc(-c2nc(Nc3ccc4[nH]ncc4c3)c3ccccc3n2)c1,"Solute carrier family 22 member 6 (SLC22A6, Homo sapiens, UniProt Q4U2R8)","transporter uptake, inhibitor, radiometric",,,IC50,> 500 µM
CN(C)CCOc1ccc2c(=O)c3c([nH]c2c1)CCCC3,,metabolic stability,"mouse, liver microsomes","1 µM, pH 7.4",half-life,34.3 min
COc1ccc(C2CC(c3ccc(NC(=O)CN4CCN(c5ccc(OC)cc5)CC4)cc3)=NN2C(C)=O)cc1 (stereo not drawn),MCF-10A,"cell growth or viability, MTT",,"50 µM, 96 h",viability,92%
CCCN(CCC)CCOc1ccc2c(=O)c3c([nH]c2c1)CCCC3,,metabolic stability,"mouse, liver microsomes","1 µM, pH 7.4",half-life,26.9 min
COc1ccc(C2CC(c3ccc(NC(=O)CN4CCN(c5ccc(Cl)cc5)CC4)cc3)=NN2C(C)=O)cc1 (stereo not drawn),MCF-10A,"cell growth or viability, MTT",,"50 µM, 96 h",viability,86%
CNS(=O)(=O)c1ccc(Nc2ncc(C(F)(F)F)c([C@H]3CC[C@@](C)(O)CC3)n2)c(C)c1,MDCK,,Caco-2,"1 µM, 2 h, pH 7.4",Papp A→B,7.6 ×10⁻⁶ cm/s
O=c1c2ccccc2[nH]c2cc(Oc3ccc(OC(F)(F)F)cc3)ccc12,,metabolic stability,"mouse, liver microsomes","1 µM, pH 7.4",half-life,26.9 min
CC(=O)N1N=C(c2ccc(NC(=O)CN3CCN(c4ccc(Cl)cc4)CC3)cc2)CC1c1ccco1 (stereo not drawn),MCF-10A,"cell growth or viability, MTT",,"50 µM, 96 h",viability,84%
O=c1c2ccc(OCc3ccc(C(F)(F)F)cc3)cc2[nH]c2cc(Cl)cc(F)c12,,metabolic stability,"mouse, liver microsomes","1 µM, pH 7.4",half-life,> 60 min
C[C@H]1Oc2cc(cnc2N)-c2c(nn(C)c2C#N)CN(C)C(=O)c2ccc(F)cc21,,,"male Sprague-Dawley rat, brain","oral, 10 mg/kg, 1 h, single dose",concentration,495 ng/g
